Experimental data pooled from the literature.
Lines come from different studies, so protocols differ.

SMILES | species | medium | route | dose | setting | quantity | result
CCc1cc(OC)c2nccc(N3CCc4c(cc(Cn5ccnc5)cc4-c4cn(C)nc4C(F)(F)F)C3=O)c2c1 | male CD-1 mouse | plasma | intravenous | 3 mg/kg | – | MRT(0-inf) | 0.7 h
Cc1cc(NC(=O)c2cccc3cc(-c4cccc5[nH]nc(N)c45)ccc23)ccc1F | male CD-1 mouse | brain | oral | 10 mg/kg | – | MRT(0-inf) | 3.74 h
COc1ccc2nccc(N3CCc4c(cc(Cn5ccnc5)cc4-c4cn(C)nc4C(F)(F)F)C3=O)c2c1 | male CD-1 mouse | plasma | oral | 10 mg/kg | – | MRT(0-inf) | 1.4 h
c1ccc(-c2nc(N3CCC(c4ccccn4)C3)c3ccccc3n2)nc1 (stereo not shown) | female BALB/c mouse | plasma | oral | 12.5 mg/kg | – | MRT(0-t) | 5.1 h
COc1nc(-c2cc(C)c(N[C@@H](C)c3ccc(F)cc3)nn2)ccc1-n1cnc(C)c1 | male CD-1 mouse | plasma | intravenous | 1 mg/kg | single dose | MRT(0-t) | 3.62 h
CCc1cc(C(=O)NC)c2nccc(N3CCc4c(cc(Cn5ccnc5)cc4-c4cn(C)nc4C(F)(F)F)C3=O)c2c1 | male CD-1 mouse | plasma | intravenous | 3 mg/kg | – | MRT(0-inf) | 0.5 h
COc1nc(-c2cc(C)c(N[C@@H](C)c3c(F)cc(F)cc3F)nn2)ccc1-n1cnc(C)c1 | male CD-1 mouse | plasma | oral | 5 mg/kg | single dose | MRT(0-t) | 5.24 h
CC(C)(Nc1nc(-c2ccccn2)nc2ccccc12)c1ccccn1 | female BALB/c mouse | plasma | intravenous | 1 mg/kg | – | MRT(0-t) | 1.2 h
COc1nc(-c2cc(C)c(N[C@@H](C)c3cc(F)cc(F)c3)nn2)ccc1-n1cnc(C)c1 | male CD-1 mouse | plasma | intravenous | 1 mg/kg | single dose | MRT(0-t) | 3.3 h
COc1ccc2cc(CCC[18F])ccc2c1 | male BALB/c mouse | plasma | intravenous | – | – | MRT | 0.698 h
